6 compounds from ChEMBL document CHEMBL4052828, “Discovery of 4-((7H-Pyrrolo[2,3-d]pyrimidin-4-yl)amino)-N-(4-((4-methylpiperazin-1-yl)methyl)phenyl)-1H-pyrazole-3-carboxamide (FN-1501), an FLT3- and CDK-Kinase Inhibitor with Potentially High Efficiency against Acute Myelocytic Leukemia” (J Med Chem, 2018) can be followed below.

The source made the active and inactive calls. The rule behind the calls is not given here.

For data set [1], the target named is CDK2/Cyclin A1 (Homo sapiens, UniProt P24941). Kind of data set: Inhibition of human CDK2/Cyclin A1 using histone H1 as substrate preincubated for 20 mins followed by [gamma-33P]-ATP addition measure after 120 mins by filter binding method. It counts as protein-complex assay. Put shortly:
(§1)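 Compound preincubated with kinase 20 min at room temperature. Filter-binding read-out, curve-fitted IC50; mean ± SD of three independent experiments.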

For data set [2], the target named is T1, Receptor-type tyrosine-protein kinase FLT3 (Homo sapiens, UniProt P36888).
T1 sequence (P36888 whole entry): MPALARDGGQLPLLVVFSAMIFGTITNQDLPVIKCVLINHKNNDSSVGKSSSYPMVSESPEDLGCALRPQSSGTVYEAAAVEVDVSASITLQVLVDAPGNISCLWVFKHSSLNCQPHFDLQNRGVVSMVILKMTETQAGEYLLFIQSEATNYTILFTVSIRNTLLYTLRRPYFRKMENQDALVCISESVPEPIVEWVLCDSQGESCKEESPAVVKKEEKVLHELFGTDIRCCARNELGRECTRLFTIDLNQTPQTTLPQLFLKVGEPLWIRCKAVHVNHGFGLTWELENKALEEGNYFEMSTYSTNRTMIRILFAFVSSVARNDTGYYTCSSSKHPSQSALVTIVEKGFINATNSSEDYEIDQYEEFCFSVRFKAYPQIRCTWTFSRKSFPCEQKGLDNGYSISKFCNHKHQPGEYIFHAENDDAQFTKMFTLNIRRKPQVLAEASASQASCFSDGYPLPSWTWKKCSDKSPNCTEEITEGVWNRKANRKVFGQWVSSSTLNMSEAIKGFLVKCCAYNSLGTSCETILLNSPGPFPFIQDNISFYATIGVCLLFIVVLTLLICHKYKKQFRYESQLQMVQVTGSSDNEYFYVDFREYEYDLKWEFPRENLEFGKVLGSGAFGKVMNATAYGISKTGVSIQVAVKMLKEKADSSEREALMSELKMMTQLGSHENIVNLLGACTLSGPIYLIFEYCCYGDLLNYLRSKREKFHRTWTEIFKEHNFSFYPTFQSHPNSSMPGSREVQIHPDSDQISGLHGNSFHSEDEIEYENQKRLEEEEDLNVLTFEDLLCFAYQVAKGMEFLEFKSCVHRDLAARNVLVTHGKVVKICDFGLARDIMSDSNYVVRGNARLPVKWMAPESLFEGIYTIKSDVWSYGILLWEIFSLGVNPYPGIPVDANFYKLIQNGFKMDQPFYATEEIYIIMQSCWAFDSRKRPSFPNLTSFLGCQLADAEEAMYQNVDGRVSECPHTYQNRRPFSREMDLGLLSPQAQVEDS
Description: Inhibition of human FLT3 using EAIYAAPFAKKK as substrate preincubated for 20 mins followed by [gamma-33P]-ATP addition measure after 120 mins by filter binding method. Put shortly: as §1

In data set [3] the test system is MV4-11. Kind of data set: Growth inhibition of human MV4-11 cells after 72 hrs by CellTiter-Glo assay. It is filed as functional, cell-based. To be noted: MV4-11, 72 h. A digest of the protocol: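 MV4-11 cells grown in IMDM with 10% FBS, 2% L-glutamine and 1% pen/strep at 37 °C, 5% CO2. Seeded at 10000 cells/well and exposed to compound at various concentrations for 72 h. Viability read by CellTiter-Glo luminescence.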
On the technique in general: Cellular ATP, detected with luciferase, serves as a proxy for viable cell number.

A short description of data set [4]: Lipophilicity, log P of the compound. To be noted: octanol/water. It is filed as physicochemical.
Data set [5] relates to MV4-11. Kind of data set: Antitumor activity against human MV4-11 cells xenografted in nu/nu mouse assessed as tumor growth inhibition at 50 mg/kg, iv qd measured on day 21 relative to vehicle-treated control. It is filed as functional. To be noted: MV4-11, iv, 504 h, read-out: TGI. Put shortly:
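Female nu/nu mice bearing MV4-11 xenografts; dosing began once tumors reached 200 mm3. Given iv once daily for 21 days, with a vehicle-only group. Body weight and tumor size tracked relative to initial values, set as 100%. Tumors weighed at the end of the 22-day treatment period.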
For orientation: Xenograft models place foreign cells or tissue in a host animal.

The test system of data set [6] is MV4-11. Kind of data set: Induction of apoptosis in human MV4-11 cells assessed as early apoptotic cells at 2 uM after 24 hrs by annexin V-FITC/propidium iodide staining-based flow cytometric method (reference value: 3.54%). It counts as functional.
The subject of data set [7] is MV4-11. Description: Induction of apoptosis in human MV4-11 cells assessed as late apoptotic cells at 2 uM after 24 hrs by annexin V-FITC/propidium iodide staining-based flow cytometric method (reference value: 2.54%). It is filed as functional. A general note: A flow cytometer gives signals particle by particle.
For data set [8], the system named is MV4-11. Kind of data set: Cell cycle arrest in human MV4-11 cells assessed as accumulation at G0/G1 phase at 0.2 uM after 24 hrs by propidium iodide/BrdU staining-based flow cytometric method. It counts as functional. A digest of the protocol:
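Cells treated with compound for 24 h, then fixed. Double-stained with propidium iodide and BrdU for flow cytometric analysis of cell cycle distribution.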

For data set [9], the target named is Receptor-type tyrosine-protein kinase FLT3 (Homo sapiens) (UniProt P36888). To be noted: 1 uM.
For data set [10] the target is unchanged. To be noted: 1 uM. This is another data set of the same source.
For data set [11] the target is unchanged. The following applies: 1 uM. The source holds these as a separate data set.
Data set [12] has the same target. To be noted: 1 uM. This is another data set of the same source.
Data set [13] deals with MV4-11. Description: Growth inhibition of human MV4-11 cells at 1 uM after 72 hrs by CellTiter-Glo assay relative to control. It counts as functional. The following applies: MV4-11, 72 h, read-out: GI.
Data set [14] has as its target Cyclin-dependent kinase 4/cyclin D1 (Homo sapiens, UniProt P11802). Kind of data set: Inhibition of human CDK4/Cyclin D1 using RB protein as substrate preincubated for 20 mins followed by [gamma-33P]-ATP addition measure after 120 mins by filter binding method. It is filed as protein-complex assay. A digest of the protocol:
(§2)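 Compound preincubated with kinase 20 min at room temperature. Reaction started with 10 μM [γ-33P]ATP and run 120 min at 25°C. Filter-binding read-out, curve-fitted IC50; mean ± SD of three independent experiments.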

In data set [15] the target is CDK6/cyclin D1 (Homo sapiens, UniProt Q00534). Description: Inhibition of human CDK6/Cyclin D1 using RB protein as substrate preincubated for 20 mins followed by [gamma-33P]-ATP addition measure after 120 mins by filter binding method. It counts as protein-complex assay. A digest of the protocol: as §2
Data set [16] concerns RS4-11. Kind of data set: Growth inhibition of human RS4:11 cells after 72 hrs by CellTiter-Glo assay. It is filed as functional. The following applies: RS4-11, 72 h.
Data set [17] has as its system MCF7. Description: Growth inhibition of human MCF7 cells after 72 hrs by CellTiter-Glo assay. To be noted: MCF7, 72 h. It counts as functional.
The test system of data set [18] is HCT-116. Description: Growth inhibition of human HCT116 cells after 72 hrs by CellTiter-Glo assay. It counts as functional. To be noted: HCT-116, 72 h.
The subject of data set [19] is NCI-H82. Description: Growth inhibition of human NCI-H82 cells after 72 hrs by CellTiter-Glo assay. It is filed as functional. To be noted: NCI-H82, 72 h.
Data set [20] in a line: Terminal half life in human liver microsomes by LC-MS/MS analysis. It is filed as ADME, microsome. To be noted: read-out: beta t1/2 (converted). A digest of the protocol: (§3)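 Metabolic stability measured by incubating compound in human, rat, mouse, dog and monkey liver microsomes. Terminal t1/2 determined.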
The nature of data set [21]: Intrinsic clearance in human liver microsomes by LC-MS/MS analysis. The following applies: read-out: CLH. It counts as ADME, microsome.
Data set [22] in a line: Terminal half life in rat liver microsomes by LC-MS/MS analysis. It counts as ADME, microsome. The following applies: read-out: beta t1/2 (converted). A digest of the protocol:
as §3

The nature of data set [23]: Intrinsic clearance in rat liver microsomes by LC-MS/MS analysis. The following applies: read-out: CLH. It is filed as ADME, microsome.
Data set [24] in a line: Terminal half life in mouse liver microsomes by LC-MS/MS analysis. The following applies: read-out: beta t1/2 (converted). It counts as ADME, microsome. Put shortly:
as §3

Data set [25] is described as follows: Intrinsic clearance in mouse liver microsomes by LC-MS/MS analysis. It is filed as ADME, microsome. The following applies: read-out: CLH.
Data set [26] in a line: Terminal half life in dog liver microsomes by LC-MS/MS analysis. It is filed as ADME, Canis lupus familiaris, microsome. The following applies: read-out: beta t1/2 (converted). Put shortly:
as §3

Data set [27] can be described thus: Intrinsic clearance in dog liver microsomes by LC-MS/MS analysis. It counts as ADME, Canis lupus familiaris, microsome. The following applies: read-out: CLH.
Data set [28] in a line: Terminal half life in cynomolgus monkey liver microsomes by LC-MS/MS analysis. It is filed as ADME, Macaca fascicularis, microsome. To be noted: read-out: beta t1/2 (converted). A digest of the protocol:
as §3

Data set [29] in a line: Intrinsic clearance in cynomolgus monkey liver microsomes by LC-MS/MS analysis. It counts as ADME, Macaca fascicularis, microsome. To be noted: read-out: CLH.
Data set [30] relates to MGC-803. Description: Growth inhibition of human MGC803 cells after 72 hrs by CellTiter-Glo assay. To be noted: MGC-803, 72 h. It counts as functional.
Data set [31] addresses ALK tyrosine kinase receptor (Homo sapiens, UniProt Q9UM73). Description: Inhibition of human ALK using poly[Glu:Tyr] (4:1) as substrate preincubated for 20 mins followed by [gamma-33P]-ATP addition measure after 120 mins by filter binding method. Put shortly: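 Compound in DMSO was added to the kinase mixture for 20 min at room temperature. The reaction was started with 10 μM [γ-33P]ATP and run 120 min at 25 °C.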

Chain of Cyclin-dependent kinase 4/cyclin D1 (P11802 whole entry): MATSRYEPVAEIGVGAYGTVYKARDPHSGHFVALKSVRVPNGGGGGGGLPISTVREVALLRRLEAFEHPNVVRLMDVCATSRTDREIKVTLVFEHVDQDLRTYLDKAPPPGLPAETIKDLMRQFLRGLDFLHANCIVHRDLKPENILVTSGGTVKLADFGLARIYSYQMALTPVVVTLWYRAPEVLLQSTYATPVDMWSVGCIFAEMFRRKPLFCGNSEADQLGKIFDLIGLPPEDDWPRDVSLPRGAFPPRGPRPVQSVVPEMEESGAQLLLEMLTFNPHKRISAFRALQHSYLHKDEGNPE
Chain of Cyclin-dependent kinase 4/cyclin D1 (P24385 whole entry, further chain): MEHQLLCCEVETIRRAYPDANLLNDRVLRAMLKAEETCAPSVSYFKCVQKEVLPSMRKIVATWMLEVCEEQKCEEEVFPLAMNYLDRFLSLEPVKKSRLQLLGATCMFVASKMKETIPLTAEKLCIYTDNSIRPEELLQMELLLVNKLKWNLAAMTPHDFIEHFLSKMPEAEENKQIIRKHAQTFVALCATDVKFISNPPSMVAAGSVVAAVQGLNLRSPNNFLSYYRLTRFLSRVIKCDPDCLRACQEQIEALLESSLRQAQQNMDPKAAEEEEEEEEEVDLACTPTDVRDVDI
Chain of CDK6/cyclin D1 (P24385 whole entry): as the sequence (P24385 whole entry, further chain) above
Chain of CDK6/cyclin D1 (Q00534 whole entry): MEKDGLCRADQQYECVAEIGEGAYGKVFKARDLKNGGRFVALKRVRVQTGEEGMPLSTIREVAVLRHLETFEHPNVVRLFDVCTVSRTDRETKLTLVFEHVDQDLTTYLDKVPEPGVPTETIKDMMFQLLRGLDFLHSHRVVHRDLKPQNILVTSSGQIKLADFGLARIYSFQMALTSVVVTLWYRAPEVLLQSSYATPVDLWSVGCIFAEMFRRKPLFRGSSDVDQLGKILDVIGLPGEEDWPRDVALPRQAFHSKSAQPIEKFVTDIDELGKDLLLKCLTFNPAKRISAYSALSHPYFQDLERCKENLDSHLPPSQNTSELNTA
Chain of ALK tyrosine kinase receptor (Q9UM73 whole entry): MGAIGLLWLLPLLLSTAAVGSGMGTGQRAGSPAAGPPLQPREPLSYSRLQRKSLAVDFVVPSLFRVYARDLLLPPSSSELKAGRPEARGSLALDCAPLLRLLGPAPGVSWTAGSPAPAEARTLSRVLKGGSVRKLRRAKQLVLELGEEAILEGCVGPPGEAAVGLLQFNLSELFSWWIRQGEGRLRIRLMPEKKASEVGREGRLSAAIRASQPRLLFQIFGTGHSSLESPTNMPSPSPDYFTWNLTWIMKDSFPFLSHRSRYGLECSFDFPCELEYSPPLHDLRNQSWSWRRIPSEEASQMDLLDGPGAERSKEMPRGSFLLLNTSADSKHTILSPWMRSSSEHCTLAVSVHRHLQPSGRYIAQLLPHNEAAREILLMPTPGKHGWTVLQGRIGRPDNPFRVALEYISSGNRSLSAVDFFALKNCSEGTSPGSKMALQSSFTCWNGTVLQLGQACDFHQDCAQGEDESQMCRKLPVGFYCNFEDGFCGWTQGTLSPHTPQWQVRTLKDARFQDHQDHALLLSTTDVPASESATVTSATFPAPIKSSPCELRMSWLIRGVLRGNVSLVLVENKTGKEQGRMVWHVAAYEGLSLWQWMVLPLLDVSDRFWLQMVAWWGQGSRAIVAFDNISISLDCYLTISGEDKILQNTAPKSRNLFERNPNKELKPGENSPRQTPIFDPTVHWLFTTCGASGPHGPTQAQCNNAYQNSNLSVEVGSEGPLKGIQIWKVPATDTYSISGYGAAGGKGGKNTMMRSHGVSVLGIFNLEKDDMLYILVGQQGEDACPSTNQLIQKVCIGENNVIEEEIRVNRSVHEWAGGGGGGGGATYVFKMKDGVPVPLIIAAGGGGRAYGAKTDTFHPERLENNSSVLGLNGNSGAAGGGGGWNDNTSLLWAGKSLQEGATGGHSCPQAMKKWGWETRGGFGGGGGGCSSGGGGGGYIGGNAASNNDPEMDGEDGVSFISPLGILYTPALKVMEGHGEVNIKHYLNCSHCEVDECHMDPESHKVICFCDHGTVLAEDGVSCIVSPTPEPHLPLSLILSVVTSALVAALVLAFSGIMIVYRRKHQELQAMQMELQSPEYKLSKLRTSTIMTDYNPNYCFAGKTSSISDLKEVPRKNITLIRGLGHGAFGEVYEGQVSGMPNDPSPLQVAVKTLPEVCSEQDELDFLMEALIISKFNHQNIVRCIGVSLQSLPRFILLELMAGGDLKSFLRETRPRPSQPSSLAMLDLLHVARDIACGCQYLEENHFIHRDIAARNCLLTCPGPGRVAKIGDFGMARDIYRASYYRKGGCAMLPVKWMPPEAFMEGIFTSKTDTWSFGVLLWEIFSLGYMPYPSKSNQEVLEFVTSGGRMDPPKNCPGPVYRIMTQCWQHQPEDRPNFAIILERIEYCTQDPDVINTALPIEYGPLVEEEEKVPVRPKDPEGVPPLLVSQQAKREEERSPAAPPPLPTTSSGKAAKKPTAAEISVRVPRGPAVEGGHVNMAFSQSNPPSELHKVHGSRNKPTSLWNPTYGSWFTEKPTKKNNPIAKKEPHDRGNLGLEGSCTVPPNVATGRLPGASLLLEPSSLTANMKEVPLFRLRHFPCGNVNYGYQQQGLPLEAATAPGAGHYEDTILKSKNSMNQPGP

Broadly, the IC50 is the point on the concentration scale where inhibition reaches its midpoint. The logP is a log measure of how a compound divides between an organic and an aqueous phase. For `O=C(Nc1ccc(CN2CCNCC2)cc1)c1n[nH]cc1Nc1ncnc2[nH]ccc12`, the IC50 in data set [1] was found to be 4.49 nM; in [2], 1.03 nM; in [3], 53 nM. Further, the logP in data set [4] turned out to be 1.22.
In the same order, the values of `O=C(Nc1ccc(CN2CCNCC2)cc1)c1n[nH]cc1Nc1ncnc2sccc12` are 2.08 nM, 0.34 nM, 19 nM and 2.65.
For the compound `Nc1ccn([C@@H]2O[C@H](CO)[C@@H](O)[C@@H]2O)c(=O)n1` [CYTARABINE], the inhibition in vivo at 50 mg/kg in data set [5] turned out to be 61.9%.
In data set [3], `CNC(=O)c1cc(Oc2ccc(NC(=O)Nc3ccc(Cl)c(C(F)(F)F)c3)cc2)ccn1` [SORAFENIB] had an IC50 of 4 nM. For the same compound, the Activity in [6] was 51.35%; in [7], 23.97%. In addition, in data set [8], the result was Active. Also, the inhibition entry in [9], in data set [10], in data set [11] and in data set [12] was “Active” throughout.
The term GI50 denotes the concentration that inhibits growth by half. For the compound `O=C(Nc1ccc(CN2CCOCC2)cc1)c1n[nH]cc1Nc1ncnc2sccc12`, the 50% inhibitory concentration (IC50) in [1] was 3.36 nM; in data set [2], 0.623 nM; in data set [14], 2.4 nM; in data set [15], 3.88 nM. Also, the inhibition of growth at 1 µM in data set [13] was 98.5%. Moreover, the concentration for 50% growth inhibition (GI50) in [16] came out at 170 nM; in [17], 610 nM; in data set [18], 580 nM; in [19], 290 nM; in [30] it was 210 nM. In addition, the half-life in [20] is 8.28 min; in [22], 7.08 min; in data set [24], 7.2 min; in data set [26] it was 1.5 min; in data set [28], 10.9 min. Moreover, the CLint scaled came to 165 mL/min/kg in data set [21]; 352 mL/min/kg in data set [23]; 765 mL/min/kg in [25]; 1330 mL/min/kg in data set [27]; 171 mL/min/kg in data set [29].
Regarding `CN1CCN(Cc2ccc(NC(=O)c3n[nH]cc3Nc3ncnc4sccc34)cc2)CC1`, the IC50 in data set [1] is 5.85 to 9.47 nM; in data set [2], 0.438 to 0.6 nM; in data set [3] it was 19 nM; in data set [14], 3.33 to 5.57 nM; in [15] it was 4.24 to 4.5 nM; in data set [31] it was 94.1 nM. The GI50 in data set [16] was 130 nM; in [17], 620 nM; in data set [18], 370 nM; in data set [19], 170 nM; in data set [30], 160 nM.
